Experimental data from ChEMBL document CHEMBL1140638, “Kipukasins, nucleoside derivatives from Aspergillus versicolor” (2007).
Activity calls are given as the source filed them. No cut-off for these calls is given here.

What was measured:
Aspergillus flavus = assay: Antifungal activity against Aspergillus flavus NRRL 6541 at 200 ug/disk; assay type: functional, organism-based
Fusarium verticillioides = assay: Antifungal activity against Fusarium verticillioides NRRL 25457 at 200 ug/disk; assay type: functional, organism-based
Staphylococcus aureus = assay: Antibacterial activity against Staphylococcus aureus ATCC 29213 at 100 ug/disk; assay type: functional
Method in brief: (§1)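 Disk diffusion assay with 100 μg of compound per disk. Strains used were Staphylococcus aureus ATCC 29213 and Bacillus subtilis ATCC 6051. The read-out was the diameter of the zone of inhibition in mm.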

Candida albicans = assay: Antifungal activity against Candida albicans ATCC 14053 at 200 ug/disk; assay type: functional, organism-based
Bacillus subtilis = assay: Antibacterial activity against Bacillus subtilis at 100 ug/disk; assay type: functional; method in brief: as §1

What does the source list for COc1cc(C)c(C(=O)O[C@H]2[C@@H](OC(C)=O)[C@H](n3ccc(=O)[nH]c3=O)O[C@@H]2CO)c(O)c1?
Activity (Aspergillus flavus): inactive; Activity (Fusarium verticillioides): inactive; Activity (Staphylococcus aureus): inactive; Activity (Candida albicans): inactive; Activity (Bacillus subtilis): inactive

COc1cc(C)c(C(=O)O[C@@H]2[C@H](O)[C@@H](CO)O[C@H]2n2ccc(=O)[nH]c2=O)c(OC)c1 was tested. Which Activity (Aspergillus flavus) did it give?
Its Activity is “inactive”.

What about the Activity (Fusarium verticillioides) of the same compound?
Its Activity is “inactive”.

What about the Activity (Staphylococcus aureus) of the same compound?
Its Activity is “inactive”.

What about the Activity (Candida albicans) of the same compound?
Its Activity is “inactive”.

What about the Activity (Bacillus subtilis) of the same compound?
The Activity was “inactive”.

Which results are given for COc1cc(C)c(C(=O)O[C@H]2[C@@H](OC(C)=O)[C@H](n3ccc(=O)[nH]c3=O)O[C@@H]2CO)c(OC)c1?
Activity (Aspergillus flavus): inactive; Activity (Fusarium verticillioides): inactive; zone of inhibition at 100 µg/disc (Staphylococcus aureus; read-out: IZ): 18 mm; Activity (Candida albicans): inactive

Which results are given for COc1cc(O)cc(C)c1C(=O)O[C@H]1[C@@H](O)[C@H](n2ccc(=O)n(C)c2=O)O[C@@H]1CO?
Activity (Aspergillus flavus): inactive; Activity (Fusarium verticillioides): inactive; Activity (Staphylococcus aureus): inactive; Activity (Candida albicans): inactive; Activity (Bacillus subtilis): inactive

COc1cc(C)c(C(=O)O[C@H]2[C@@H](O)[C@H](n3ccc(=O)[nH]c3=O)O[C@@H]2CO)c(OC)c1 was tested. Which Activity (Aspergillus flavus) did it give?
Its Activity is “inactive”.

And the Activity (Fusarium verticillioides)?
Its Activity is “inactive”.

What about the Activity (Staphylococcus aureus) of the same compound?
Its Activity is “inactive”.

What about the Activity (Candida albicans) of the same compound?
Its Activity is “inactive”.

And the Activity (Bacillus subtilis)?
Its Activity is “inactive”.

What does the source list for COc1cc(O)cc(C)c1C(=O)O[C@H]1[C@@H](OC(C)=O)[C@H](n2ccc(=O)[nH]c2=O)O[C@@H]1CO?
Activity (Aspergillus flavus): inactive; Activity (Fusarium verticillioides): inactive; Activity (Candida albicans): inactive; zone of inhibition at 100 µg/disc (Bacillus subtilis; read-out: IZ): 12 mm

With COc1cc(O)cc(C)c1C(=O)O[C@H]1[C@@H](OC(C)=O)[C@H](n2ccc(=O)n(C)c2=O)O[C@@H]1CO as the compound, how does the Activity (Aspergillus flavus) read?
Its Activity is “inactive”.

And the Activity (Fusarium verticillioides)?
The Activity was “inactive”.

What about the Activity (Staphylococcus aureus) of the same compound?
Its Activity is “inactive”.

What about the Activity (Candida albicans) of the same compound?
Its Activity is “inactive”.

What about the Activity (Bacillus subtilis) of the same compound?
Its Activity is “inactive”.
